In ChEMBL document CHEMBL1145926, “Polyamine-iron chelator conjugate” (J Med Chem, 2003) one finds Activity, Ki and IC50 data, which are given here for 5 molecules.

Test [1] deals with Diamine acetyltransferase 1 (Mus musculus) (UniProt P48026). As to the kind of experiment: Compound was tested for the enzyme activity against Spermidine/spermine N1-acetyl transferase (SSAT) in L1210 cells and expressed as percent compound found in untreated controls. It is filed as cell-based. The essentials: (§1)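 L1210 cells were treated for 48 h at 10 µM, or at 0.2 µM for the conjugate. SSAT activity was measured as [14C]N1-acetylspermidine formed from spermidine and [14C]acetyl-CoA, expressed as percent of untreated control. The positive control was 2 µM DENSPM. Results are the mean of at least three experiments.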
Chain of Diamine acetyltransferase 1 (Mus musculus) (P48026 whole entry): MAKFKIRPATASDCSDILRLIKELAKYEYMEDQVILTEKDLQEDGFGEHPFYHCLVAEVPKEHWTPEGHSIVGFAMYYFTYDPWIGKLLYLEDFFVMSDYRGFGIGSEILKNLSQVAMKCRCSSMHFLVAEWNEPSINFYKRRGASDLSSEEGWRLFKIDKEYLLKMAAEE

Test [2] deals with L1210. Put plainly: Compound was determined for putrescine (PUT) level in L1210 cells after treatment at a concentration of 50 uM and expressed as percent compound found in untreated controls. It is filed as functional, Mus musculus. The essentials: (§2)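 Murine L1210 leukaemia cells, kept in log-phase suspension in RPMI-1640 with 10% FBS, 1 mM glutamine and 1 mM aminoguanidine at 37 °C, 5% CO2, were treated at 50 μM for 48 h. Cells were washed three times in ice-cold incomplete medium, extracted with 0.6 N perchloric acid and freeze-fractured. Putrescine, spermidine and spermine were then measured by HPLC and expressed as percent of untreated control.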

Test [3] is described as follows: Compound was tested for the inhibition of spermidine transporter by using [3H]SPD transport in L1210 cell. It is filed as functional, cell-based, Mus musculus. The essentials: (§3)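 L1210 cell suspensions were incubated in culture medium with [3H]spermidine, either alone or with graduated concentrations of competitor. Cells were pelleted, washed, digested, neutralized and scintillation-counted. Ki was derived from Lineweaver–Burk plots assuming competitive inhibition against spermidine, as the mean of two to three experiments.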

The target in test [4] is T1, S-adenosylmethionine decarboxylase proenzyme 1 (Mus musculus) (UniProt P0DMN7).
T1 sequence (whole entry): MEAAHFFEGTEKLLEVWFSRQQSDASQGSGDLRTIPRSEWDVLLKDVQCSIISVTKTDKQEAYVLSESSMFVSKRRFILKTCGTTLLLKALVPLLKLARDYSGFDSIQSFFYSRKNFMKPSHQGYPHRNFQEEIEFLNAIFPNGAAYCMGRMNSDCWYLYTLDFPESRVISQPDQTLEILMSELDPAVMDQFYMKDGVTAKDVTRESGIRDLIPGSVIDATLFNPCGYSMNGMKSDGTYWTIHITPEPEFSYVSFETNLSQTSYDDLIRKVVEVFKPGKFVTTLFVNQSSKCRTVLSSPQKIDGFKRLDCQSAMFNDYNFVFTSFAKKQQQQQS
As to the kind of experiment: Compound was tested for the enzyme activity against S-Adenosyl-methionine decarboxylase in L1210 cells and expressed as percent compound found in untreated controls. It is filed as cell-based. The essentials:
(§4)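 L1210 cells were treated at 1 µM for 6 h. AdoMetDC activity was measured as 14CO2 released from [14C]carboxyl-labeled S-adenosyl-L-methionine and expressed as percent of untreated control. Controls were untreated cells and 1 µM DEHSPM-treated cells. Results are the mean of at least three experiments.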

The test system of test [5] is L1210. As to the kind of experiment: Compound was determined for spermidine (SPD) level in L1210 cells after treatment at a concentration of 50 uM and expressed as percent compound found in untreated controls. It is filed as functional, Mus musculus. The essentials: as §2
For test [6], the target named is T2, Ornithine decarboxylase (Mus musculus) (UniProt P00860).
T2 sequence (whole entry): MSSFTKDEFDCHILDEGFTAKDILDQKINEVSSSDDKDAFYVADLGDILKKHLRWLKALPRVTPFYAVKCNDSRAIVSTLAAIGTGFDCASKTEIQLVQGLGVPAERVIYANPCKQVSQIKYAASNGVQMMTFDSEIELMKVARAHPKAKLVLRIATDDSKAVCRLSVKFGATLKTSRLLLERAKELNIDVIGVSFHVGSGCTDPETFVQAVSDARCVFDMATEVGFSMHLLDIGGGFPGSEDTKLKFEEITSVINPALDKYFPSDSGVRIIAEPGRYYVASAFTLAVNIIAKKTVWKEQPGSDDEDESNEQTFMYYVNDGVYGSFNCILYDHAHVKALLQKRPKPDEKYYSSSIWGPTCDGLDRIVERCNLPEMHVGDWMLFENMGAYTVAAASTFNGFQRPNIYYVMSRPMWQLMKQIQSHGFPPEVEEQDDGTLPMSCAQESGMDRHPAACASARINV
Put plainly: Compound was tested for the enzyme activity against ornithine decarboxylase (ODC) in L1210 cells and expressed as percent compound found in untreated controls. It is filed as cell-based. The essentials: (§5)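 L1210 cells were treated at 1 µM for 4 h. ODC activity was measured as 14CO2 released from [14C]carboxyl-labeled L-ornithine and expressed as percent of untreated control. Controls were untreated cells and 1 µM DEHSPM-treated cells. Results are the mean of at least three experiments.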

The test system of test [7] is L1210. Put plainly: Compound was determined for spermine (SPM) level in L1210 cells after treatment at a concentration of 50 uM and expressed as percent compound found in untreated controls. It is filed as functional, Mus musculus. The essentials: as §2
Test [8] concerns the target T1, S-adenosylmethionine decarboxylase proenzyme 1 (Mus musculus). As to the kind of experiment: Compound was tested for the enzyme activity against S-Adenosyl-methionine decarboxylase in murine L1210 cells and expressed as percent compound found in untreated controls. It is filed as cell-based. The essentials:
as §4

The nature of test [9]: Compound was tested for the inhibition of spermidine transporter by using [3H]SPD transport in murine L1210 cell. It is filed as functional, cell-based, Mus musculus. The essentials:
as §3

For test [10], the system named is L1210. Put plainly: Compound was determined for spermidine (SPD) level in L1210 cells after treatment at a concentration of 100 uM and expressed as percent compound found in untreated controls. It is filed as functional, Mus musculus.
The test system of test [11] is L1210. Put plainly: Compound was tested for the growth inhibition of murine L1210 cell at a duration of 48 h. It is filed as functional, cell-based. The settings on record: Mus musculus, L1210, 48 h. The essentials: (§6)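 Log-phase suspension cultures of murine L1210 cells (0.5–1.0 × 10^5 cells/mL) were grown in RPMI-1640 with 10% FBS and 1 mM aminoguanidine at 37 °C and 5% CO2. Cells were treated, reseeded and counted to give percent of control growth. IC50 is the concentration reducing growth to 50% of control after 48 or 96 h, as the mean of at least two experiments.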

Test [12] relates to L1210. Put plainly: Compound was determined for putrescine (PUT) level in murine L1210 cells after treatment at a concentration of 100 uM and expressed as percent compound found in untreated controls. It is filed as functional, Mus musculus.
Test [13] relates to L1210. As to the kind of experiment: Compound was determined for spermine (SPM) level in murine L1210 cells after treatment at a concentration of 100 uM and expressed as percent compound found in untreated controls. It is filed as functional, Mus musculus.
In test [14] the target is Diamine acetyltransferase 1 (Mus musculus) (UniProt P48026). As to the kind of experiment: Compound was tested for the enzyme activity against Spermidine/spermine N1-acetyl transferase (SSAT) in murine L1210 cells and expressed as percent compound found in untreated controls. It is filed as cell-based. The essentials: as §1
In test [15] the test system is L1210. Put plainly: Compound was tested for the growth inhibition of murine L1210 cell at a duration of 96 h. The settings on record: Mus musculus, L1210, 96 h. It is filed as functional, cell-based. The essentials:
as §6

Test [16] deals with T2, Ornithine decarboxylase (Mus musculus). Put plainly: Compound was tested for the enzyme activity against ornithine decarboxylase (ODC) in murine L1210 cells and expressed as percent compound found in untreated controls. It is filed as cell-based. The essentials: as §5
Test [17] concerns L1210. Put plainly: Compound was determined for spermidine (SPD) level in L1210 cells after treatment at a concentration of 0.2 uM and expressed as percent compound found in untreated controls. It is filed as functional, Mus musculus. The essentials: (§7)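 L1210 cells in RPMI-1640 with 10% FBS, HEPES-MOPS, 1 mM glutamine and 1 mM aminoguanidine were exposed to 0.2 µM during log growth for 48 h. Cells were washed three times in ice-cold incomplete medium, extracted with 0.6 N perchloric acid and freeze-fractured three times. Putrescine, spermidine and spermine were measured by HPLC and expressed as percent of untreated control.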

Test [18] deals with L1210. As to the kind of experiment: Compound was determined for putrescine (PUT) level in L1210 cells after treatment at a concentration of 0.2 uM and expressed as percent compound found in untreated controls. It is filed as functional, Mus musculus. The essentials: as §7
For test [19], the system named is L1210. As to the kind of experiment: Compound was tested for the growth inhibition of L1210 cell at a duration of 96 h. It is filed as functional, cell-based. The settings on record: Mus musculus, L1210, 96 h.
Test [20] concerns L1210. Put plainly: Compound was determined for spermine (SPM) level in L1210 cells after treatment at a concentration of 0.2 uM and expressed as percent compound found in untreated controls. It is filed as functional, Mus musculus. The essentials:
as §7

Test [21] concerns L1210. Put plainly: Compound was determined for spermine (SPM) level in L1210 cells after treatment at a concentration of 100 uM and expressed as percent compound found in untreated controls. It is filed as functional, Mus musculus.
Test [22] deals with L1210. As to the kind of experiment: Compound was determined for putrescine (PUT) level in L1210 cells after treatment at a concentration of 100 uM and expressed as percent compound found in untreated controls. It is filed as functional, Mus musculus.
Test [23] concerns L1210. Put plainly: Compound was tested for the growth inhibition of L1210 cell at a duration of 48 h. It is filed as functional, cell-based. The settings on record: Mus musculus, L1210, 48 h.

Broadly, the Ki is a dissociation constant, usually derived from enzyme kinetics or from competition with a known ligand. Lower therefore signals a stronger hold on the target. As usually defined, the IC50 is the concentration needed to halve the response being measured.

Turning to `Cc1c(O)c(=O)ccn1C` [DEFERIPRONE], the Activity in [1] worked out at 108%; in the test with L1210 [2], 104%; in test [4], 120%; in the test on L1210 [5], 117%; in [6] it was 114%; in the test with L1210 [7] it was 127%. The inhibition constant (Ki) in test [3] was over 500 µM.
Consider `CC(=O)NCCCNCCCCNCCCN`, for which the Activity stood at 86% in test [8]; 71% in the test with L1210 [10]; 24% with L1210 [12]; 111% with L1210 [13]; 180% in test [14]; 25% in test [16]. In [9], this molecule returned an inhibition constant (Ki) of 10 µM. The IC50 in the test on L1210 [11] and in the test on L1210 [15] was over 100 µM in each case.
Regarding `Cc1c(O)c(=O)ccn1CCCNCCCCNCCCN`, the Activity in the test on L1210 [17] worked out at 64%; in test [1] it was 275%; in the test on L1210 [18], 33%; in test [4] it was 77%; in test [6], 20%; in the test on L1210 [20], 139%. This molecule also registered a Ki in test [3] of 3.7 µM. Also, in the test on L1210 [19], inhibition was half-maximal at 0.2 µM (IC50).
As to `CCNCCCNCCCCNCCCN`, the Activity in [1] is 150%.
For `CCCNCCCCNCCCN`, the Activity worked out at 33% with L1210 [10]; 500% in test [1]; 103% in the test on L1210 [21]; 64% in [4]; 0% with L1210 [22]; 14% in [6]. The same molecule came in with a Ki in test [3] of 8.5 µM. This molecule gave a half-maximal inhibitory concentration (IC50) with L1210 [23] of over 100 µM.
